This is a sample that favours compounds with a hit; in the whole collection about 1.2% have one here.
GalR3 antagonist = GalR3 antagonists in HEK293 cells, primary screen, cell-based, fluorescence readout | Galanin receptor type 3 (Homo sapiens), O60755 | HEK293 GalR3-CNG cAMP membrane potential fluorescence; galR3 body fused to GalR1 C-terminus | inhibition, % at 3 µM | actives 0.44% (n = 360,000) | AID 651719, 2012;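 active = inhibition above the screen-wide average plus 3 SD, cut at about 13% in these data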;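 also: forskolin and galanin both at EC90 stimulate the cells; cAMP rise reported by CNG channel membrane potential dye signal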
ARFGAP1 inhibitor = inhibitors of rat ARFGAP1 GAP activity, primary screen, biochemical, fluorescence polarization, GDP tracer. ADP-ribosylation factor GTPase-activating protein 1 (Rattus norvegicus), Q62848. Arfgap1-stimulated ARF1 GTP hydrolysis, GDP FP detection. inhibition, % at 16.5 µM. actives 0.26% (n = 360,000);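 active = inhibition above a per-plate limit, mean inhibition of low control wells plus 3 SD, cut at about 25% in these data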
Target sequence (Q62848 1-136 limits assumed): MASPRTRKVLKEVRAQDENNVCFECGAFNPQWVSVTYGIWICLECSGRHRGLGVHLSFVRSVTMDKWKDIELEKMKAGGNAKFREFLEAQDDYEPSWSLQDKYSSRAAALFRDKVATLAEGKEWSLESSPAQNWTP
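Repeats: one replicate per compound; assay system: rat Arfgap1 catalytic domain, aa 1-136; times: enzyme reaction 120 min at 25 °C after 20 min preincubation; detection: FP of antibody-bound GDP Alexa 633 tracer, ex 620/em 688 nm; benchmarks: high control wells lacking Arfgap1, low control full reaction with DMSO; reagent: human ARF1(Δ1-17)-GTP substrate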
Rin1-Abl PPI inh = inhibitors of Rin1-Abl protein binding, primary screen, biochemical, TR-FRET. AID 588664, 2011. Tyrosine-protein kinase ABL1 (Homo sapiens) + Ras and Rab interactor 1 (Homo sapiens), …. actives 0.4% (n = 360,000). inhibition, % at 7.35 µM; in the data active = inhibition above about 5%, passing the limit was not always enough
ASAP1 inh = inhibitors of human ASAP1 ArfGAP activity, primary screen, biochemical, fluorescence polarization. actives 0.19% (n = 360,000). ASAP1-stimulated ARF1 GTP hydrolysis, GDP FP detection. inhibition, % at 16.5 µM. AID 624377, 2012. Arf-GAP with SH3 domain, ANK repeat and PH domain-containing protein 1 (Homo sapiens), …; in the data active = inhibition above about 25%
Target sequence (Q9ULH1 325-724 limits assumed): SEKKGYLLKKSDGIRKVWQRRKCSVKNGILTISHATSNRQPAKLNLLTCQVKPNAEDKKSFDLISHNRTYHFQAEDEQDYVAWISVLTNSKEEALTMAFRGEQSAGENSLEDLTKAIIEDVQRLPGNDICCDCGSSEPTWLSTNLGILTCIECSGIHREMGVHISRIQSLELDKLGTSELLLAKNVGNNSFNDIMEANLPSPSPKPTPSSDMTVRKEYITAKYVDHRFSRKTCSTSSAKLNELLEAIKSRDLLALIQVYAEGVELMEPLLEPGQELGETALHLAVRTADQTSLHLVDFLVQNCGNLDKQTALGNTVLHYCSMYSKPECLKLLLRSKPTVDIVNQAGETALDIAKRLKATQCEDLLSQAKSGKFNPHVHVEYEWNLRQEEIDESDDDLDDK
ASAP1 GAP conf = ASAP1 GAP activity inhibitors, confirmation, biochemical, fluorescence polarization, human, triplicate | shares compounds with ASAP1 inh | ASAP1-stimulated Arf1 GTPase, GDP fluorescence polarization | inhibition, % at 16.5 µM | actives 37% (n = 620);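 active = mean inhibition over triplicates exceeds the hit threshold derived for the earlier primary screening run, cut at about 25% in these data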
Large screens that a line does not name were inactive (follow-up assays come after a bar, where shown).

COc1ccc(Cc2nc3ccc(C(=O)N4C[C@@H](C)O[C@@H](C)C4)cc3o2)cc1OC	none
COCc1cc(N2CCN(C(=O)OC(C)(C)C)C[C@@H]2C)ccc1N1CC[C@@H](O)C1	none (no result: Rin1-Abl PPI inh)
CC1(C)Cc2c(c(-c3ccco3)nc3sc4c(NCCO)ncnc4c23)CO1	ASAP1 inh 30 | ASAP1 GAP conf inactive
CC(Sc1ccsc1[N+](=O)[O-])C(=O)NCc1ccccc1 (stereo not given)	ASAP1 inh 25 (no result: Rin1-Abl PPI inh) | ASAP1 GAP conf inactive
O=C1CCC(NC(=O)Cc2ccccc2)C(=O)N1 (stereo not given)	none (no result: Rin1-Abl PPI inh)
CC(=O)OCC(=O)N1CCN(C(=O)C(=O)c2cccc(C(F)(F)F)c2)CC1	none (no result: Rin1-Abl PPI inh)
COc1cccc(CN(C)C(=O)[C@@H](Cc2ccccc2)NC(=O)[C@H]2O[C@@H](n3ccc(=O)[nH]c3=O)[C@H](O)[C@@H]2O)c1	none (no result: Rin1-Abl PPI inh)
CC1(c2ccccc2)NC(=O)N(CCN2C(=O)c3ccccc3C2=O)C1=O (stereo not given)	ASAP1 inh 25 | ASAP1 GAP conf inactive
O=C(Cc1ccc(NC(=O)C2CCN(C(=O)CCc3ccccc3)CC2)cc1)Nc1ccc(C(=O)N2CCOCC2)cc1	none
COc1ccc(C(=O)CSc2nc(=O)n(Cc3cccnc3)c3c2CCC3)cc1	ASAP1 inh 26 | ASAP1 GAP conf inactive
Cc1ccc(-n2nc3c(c2NC(=O)c2ccco2)CS(=O)C3)cc1 (stereo not given)	ASAP1 inh 25 | ASAP1 GAP conf inactive
O=C(O)CC12CC3CC(C1)CC(n1ncc(NCC4CCCO4)c(Cl)c1=O)(C3)C2 (stereo not given)	none
COCCN1Cc2cc(C(=O)OC)c3c(c2C1=O)c1cc(F)ccc1n3S(=O)(=O)c1ccc(C)cc1	none (no result: Rin1-Abl PPI inh)
COC(=O)C1=C(C)N(C)C(=NCc2ccc3c(c2)OCO3)NC1c1ccc(F)cc1 (stereo not given)	none (no result: Rin1-Abl PPI inh)
CCOc1ccccc1N1CCN(Cc2cccc(OC)c2O)CC1	none
COc1ccc2c(c1OC)C(=O)OC2CC(=O)c1ccc(O)c(O)c1 (stereo not given)	ASAP1 inh 144 | ASAP1 GAP conf inactive
COc1cccc(/C=N/NC(=O)c2cc3cc([N+](=O)[O-])ccc3s2)c1O	ASAP1 inh 42 | ASAP1 GAP conf 143
CN(Cc1cccc(Cl)c1Cl)C(=O)CCNC(=O)c1ccco1	ASAP1 inh 29 | ASAP1 GAP conf inactive
CC1=C/C(=C(/c2cc(C)c(O)c(Br)c2)c2ccccc2S(=O)(=O)O)C=C(Br)C1=O	ARFGAP1 inhibitor 38, ASAP1 inh 40 | ASAP1 GAP conf 30
CCCCCCC[C@@H](C/C=C/CCC(=O)O)OC	none
COc1cc(/C=C/C(=O)c2ccc(O)cc2)ccc1OCC#N	none
Nc1ccc2c(c1)C(=NO)c1cc([N+](=O)[O-])ccc1-2	ASAP1 inh 26 | ASAP1 GAP conf inactive
CCCCOC(=O)Sc1nc2ccccc2o1	ASAP1 inh 25 | ASAP1 GAP conf inactive
COc1ccc(N(C(=O)CCl)C(C(=O)NC2CCCCC2)c2cccnc2)cc1 (stereo not given)	ASAP1 inh 70 | ASAP1 GAP conf inactive
COc1ccc2nc(N3C(=O)C(O)=C(C(=O)c4ccco4)C3c3ccc(OC)c(OC)c3)sc2c1 (stereo not given)	none
Nc1ncnc2c1ncn2[C@@H]1O[C@H](C(=O)N[C@@H](CCc2ccccc2)C(=O)N2CCN(CC(=O)N3CCCC3)CC2)[C@@H](O)[C@H]1O	none (no result: Rin1-Abl PPI inh)
O=C(C(=O)N1CCN(S(=O)(=O)c2cccc3ccccc23)CC1)c1cccc(C(F)(F)F)c1	none (no result: Rin1-Abl PPI inh)
Cn1c(=O)cc(SCC(=O)N2CCCC2)c2ccccc21	ASAP1 inh 35 | ASAP1 GAP conf inactive
O=C(NCCNCc1cccc(Cl)c1)c1ccco1	none
C=CCn1c(-c2cccc3ccccc23)n[nH]c1=S	ASAP1 inh 52 | ASAP1 GAP conf inactive
O=C1c2ccccc2/C(=C\c2ccc(O[C@@H]3CCCCO3)cc2)N1c1ccccc1	none (no result: Rin1-Abl PPI inh)
NC(Cc1ccc(C(F)(F)F)cc1)c1csc(Nc2ccc(C(=O)NCc3ccco3)cn2)n1 (stereo not given)	ASAP1 inh 28 | ASAP1 GAP conf inactive
CN(C(=O)c1cn(C)c2ccccc12)c1ccc(Oc2cccnc2)cc1	none (no result: Rin1-Abl PPI inh)
CCOC(=O)C1=CCN(S(=O)(=O)c2ccc(Br)cc2)C1c1cccc(Br)c1 (stereo not given)	none (no result: Rin1-Abl PPI inh)
Cc1nn(C(C)(C)C)c(NC(=O)c2ccccc2)c1C#N	none
CC(C)C[C@@H](CNC(=O)OC(C)(C)C)NC(=O)c1nc[nH]c1C(=O)N[C@@H](CC(C)C)C(=O)CNC[C@H](CC(C)C)NC(=O)c1nc[nH]c1C(=O)N[C@@H](Cc1c[nH]c2ccccc12)C(=O)OC(C)(C)C	ASAP1 inh 32 | ASAP1 GAP conf inactive
Cc1ccccc1NC1=C/C(=N\S(=O)(=O)c2cccs2)c2ccccc2C1=O	ASAP1 inh 25 | ASAP1 GAP conf inactive
O=C(NNS(=O)(=O)c1ccc(Cl)cc1)c1cc(-c2ccccc2)nc2ccccc12	ASAP1 inh 28 | ASAP1 GAP conf inactive
O=S(=O)(c1cccs1)N1CCCc2nc(-c3ccc(F)cc3)ccc21	none (no result: Rin1-Abl PPI inh)
Oc1ccc(Cl)c(CN2CCN(c3ncc(Cc4ccccc4)cn3)CC2)c1	none (no result: Rin1-Abl PPI inh)
CS(=O)(=O)N(Cc1ccc(Cl)cc1)c1ccc(C(=O)NCc2ccccn2)cc1	ASAP1 inh 31 | ASAP1 GAP conf inactive
Cc1ccc(S(C)(=O)=NC(=O)NC(=O)c2c(Cl)cccc2Cl)cc1 (stereo not given)	none
COC(=O)c1ccc2c(=O)n(CCCCCC(=O)NC3CCCCC3)c(=O)[nH]c2c1	none (no result: Rin1-Abl PPI inh)
CC(=O)c1cccc(NC(=O)CSc2ccc(-c3ccc4c(c3)OCO4)nn2)c1	ASAP1 inh 25 | ASAP1 GAP conf 54
Cc1ccc(NC(=O)CSc2nnc(-c3ccc(S(=O)(=O)N4CCCC4)cc3)o2)cc1C	ASAP1 inh 31 | ASAP1 GAP conf inactive
Cc1ccc2[nH]c(O)c(N=NC(=O)c3ccc(NS(=O)(=O)c4cccs4)cc3)c2c1	ASAP1 inh 29 | ASAP1 GAP conf inactive
O=C(Nc1ccn(CCCN(CCCn2ccc(NC(=O)OCc3ccccc3)nc2=O)CCc2cc3ccccc3[nH]2)c(=O)n1)OCc1ccccc1	ASAP1 inh 30 | ASAP1 GAP conf inactive
COc1ccc(Cl)c(-c2cc(C(=O)Nc3ccc(C)c(NS(C)(=O)=O)c3)[nH]n2)c1	ASAP1 inh 26 | ASAP1 GAP conf inactive

Screening results (PubChem)
